Source: PubChem (Johns Hopkins Ion Channel Center)
Sampled rows, rich in hits. Any-hit rate of the full collection: about 2.3%.
TRPC6 activator: activators of mouse TRPC6 channel; HEK293-TRPC6 membrane potential dye fluorescence; hits give high values; B-score at 10 µM; 0.13% of 310,000 active; AID 2550;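 active = B-score of the integrated fluorescence ratio above library mean plus 3 SD, and starting fluorescence ratio within library mean plus 5 SD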;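 note: higher score means more depolarization so channel activation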
TRPC4 inh: blocks the mouse TRPC4 cation channel | Q9QUQ5 | HEK293 TRPC4beta/mu-opioid, DAMGO-evoked Fluo4 calcium flux; hits give low values | B-score at 10 µM | 0.39% of 300,000 active | AID 2247;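 active = B-score over 3 SD under the library average, no early fluorescence shift, positive overall ratio signal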
Target sequence (Q9QUQ5 whole entry, looked up): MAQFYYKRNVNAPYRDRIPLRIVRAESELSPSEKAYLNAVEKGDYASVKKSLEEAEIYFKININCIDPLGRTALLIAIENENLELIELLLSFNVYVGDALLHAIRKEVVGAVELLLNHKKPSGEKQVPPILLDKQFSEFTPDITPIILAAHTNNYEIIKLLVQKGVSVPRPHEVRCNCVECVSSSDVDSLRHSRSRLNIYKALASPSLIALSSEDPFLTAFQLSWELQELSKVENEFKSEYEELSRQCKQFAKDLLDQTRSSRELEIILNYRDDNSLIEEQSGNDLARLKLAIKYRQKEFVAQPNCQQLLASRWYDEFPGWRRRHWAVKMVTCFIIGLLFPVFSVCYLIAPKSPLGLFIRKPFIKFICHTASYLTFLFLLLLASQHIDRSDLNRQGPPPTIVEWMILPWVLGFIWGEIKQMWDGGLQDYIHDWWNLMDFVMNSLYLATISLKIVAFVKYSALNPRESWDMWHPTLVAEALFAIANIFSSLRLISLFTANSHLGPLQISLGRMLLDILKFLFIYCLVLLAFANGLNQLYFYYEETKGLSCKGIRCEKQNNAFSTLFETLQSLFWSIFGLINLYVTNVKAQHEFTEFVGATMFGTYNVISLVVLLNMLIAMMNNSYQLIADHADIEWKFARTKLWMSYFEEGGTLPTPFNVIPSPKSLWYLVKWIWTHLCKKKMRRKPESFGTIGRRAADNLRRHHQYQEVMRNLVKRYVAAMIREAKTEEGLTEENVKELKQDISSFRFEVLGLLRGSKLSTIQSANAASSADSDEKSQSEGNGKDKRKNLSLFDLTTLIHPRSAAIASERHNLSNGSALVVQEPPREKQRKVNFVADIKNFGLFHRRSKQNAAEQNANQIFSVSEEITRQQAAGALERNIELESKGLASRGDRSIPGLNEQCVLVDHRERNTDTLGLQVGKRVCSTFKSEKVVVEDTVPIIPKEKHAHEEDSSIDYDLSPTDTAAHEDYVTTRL
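Signal: kinetic Fluo4 fluorescence imaging of calcium influx. Material: stable TRPC4beta/mu-opioid receptor HEK293 cells. Probe or stimulus: DAMGO in two steps, submaximal then maximal.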
TRPC4 agonist: TRPC4 (mouse) channel activation | Q9QUQ5 | HEK293 TRPC4beta/mu-opioid, Fluo4 calcium fluorescence; hits give high values | B-score at 10 µM | 0.49% of 310,000 active;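 active = B-score above 5 SD of library B-scores, and initial fluorescence ratio not above library mean plus 5 SD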;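 note: positive B-score marks a calcium rise read as TRPC4 activation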
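System – HEK293 cells stably co-expressing mouse TRPC4beta and mu-opioid receptor · Signal – Fluo4 calcium-sensitive dye fluorescence, kinetic, 1 Hz baseline · Benchmarks – buffer (low) and maximal DAMGO (high) · Read-out – B score of integrated fluorescence ratio per well · Incubation – dye loading 45 min room temperature, 110 s kinetic read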
TRPC6 inh: inhibitors of mouse TRPC6 channel; HEK293-TRPC6, membrane potential dye, ACh-evoked depolarization; hits give low values; Q61143; B-score at 10 µM; 1.1% of 310,000 active;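 active = B-score under library mean minus 3 SD, initial fluorescence not abnormally high, positive integrated signal ratio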;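 note: B-score derived from integrated fluorescence ratio over the kinetic read; more negative B-score means stronger inhibition of depolarization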
TRPC4 potent: TRPC4 (mouse) allosteric potentiation; 0.42% of 310,000 active; AID 2227; HEK293 TRPC4beta/mu-opioid, DAMGO EC20, Fluo-4 Ca2+ flux; hits give high values; B-score at 10 µM;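 active = B-score of calcium response area above 5 SD of library B-scores, with initial fluorescence ratio within 5 SD of library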;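 note: B-score of integrated fluorescence ratio over time as area under calcium response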
HEK293 MPD ctr: counter-screen for TRPC6 modulators: effect in parental HEK293 cells. shares compounds with TRPC6 inh. membrane potential dye fluorescence. membrane potential signal change, % at 10 µM. 51% of 2,400 active. AID 488924;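 active = membrane potential signal moves up or down beyond 5 SD from buffer-only wells, on both duplicate plates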
HEK293 MPD ctr 2: parental HEK293 nonspecific activity of TRPC6 modulators, second screen | membrane potential dye fluorescence; after compound, maximal acetylcholine stimulation | inhibition, % at 10 µM | 14% of 2,400 active | AID 488926 | shares compounds with TRPC6 inh;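 active = membrane potential signal drops by more than 5 SD from the mean control signal, in both duplicate plates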;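 note: plate controls were acetylcholine ECmax control wells for no effect and buffer only wells for full effect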
TRPC4 ctr mod: selectivity of TRPC6 modulators against mouse TRPC4. shares compounds with TRPC6 inh. 69% of 2,400 active. HEK293 TRPC4/mu-opioid, membrane potential fluorescence. percent change from control (negative = decrease, positive = increase), % at 10 µM;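 active = membrane potential signal moved up or down beyond 5 SD of buffer control wells, in both duplicate plates, actives on both sides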;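 note: plate controls were assay buffer wells for no effect and DAMGO maximal-effect wells for full effect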
TRPC4 ctr inh 2: second check of whether TRPC6 modulators also affect mouse TRPC4. shares compounds with TRPC6 inh. HEK293 TRPC4/mu-opioid, membrane potential dye fluorescence; stimulated with maximal-effect DAMGO. inhibition, % at 10 µM. 55% of 2,400 active. AID 488928;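 active = drop in membrane potential signal beyond 5 SD of the control wells in both duplicate plates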;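 note: TRPC4 counter screen for TRPC6 hits run under conditions tuned for TRPC6 not TRPC4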
TRPC6 block conf: confirmation of mouse TRPC6 inhibitors; inhibition, % at 10 µM; 43% of 3,300 active; HEK293-TRPC6, membrane potential dye, ACh-evoked depolarization; shares compounds with TRPC6 inh; AID 488960;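 active = fluorescence ratio falls more than 5 SD below the full-stimulation control mean, in both duplicate runs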;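 note: integrated fluorescence ratio of peak minus minimum over baseline after agonist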
TRPC6 act conf: mouse TRPC6 activator confirmation. shares compounds with TRPC6 inh. HEK293-TRPC6 membrane potential dye fluorescence, FDSS. activation, % at 10 µM. 11% of 2,800 active. AID 488961;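 active = ratio signal rise beyond 5 SD above unstimulated control wells' mean, seen in both duplicate runs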;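 note: plate controls were buffer EC0 wells for no effect and acetylcholine ECmax response for full effect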
The depositor's hits bear a star.

`COc1ccc(S(=O)(=O)N2CCCCCC2)cc1NC(=O)Cc1cc(OC)c(OC)c(OC)c1` gave TRPC6 activator inactive, TRPC4 inh inactive, TRPC4 agonist inactive, TRPC6 inh inactive and TRPC4 potent inactive.
Screening COc1c2c(nc3occc13)C(CCC(C)(C)O)(OC)C(O)CC2 (stereo unspecified) returned TRPC6 activator inactive, TRPC4 inh inactive, TRPC4 agonist inactive, TRPC6 inh inactive and TRPC4 potent inactive.
CC1CCN(C(=O)Cn2nnc(-c3ccc(N)cc3)n2)CC1 was read as TRPC6 activator inactive, TRPC4 inh inactive, TRPC4 agonist inactive, TRPC6 inh inactive and TRPC4 potent inactive.
Screening Nc1cc(-c2ccc(Br)cc2)nn1S(=O)(=O)c1cccc2nsnc12 returned TRPC6 activator inactive, TRPC4 inh inactive, TRPC4 agonist inactive, TRPC6 inh inactive and TRPC4 potent inactive.
Screening COc1ccc(CCn2c(=N)c(C(=O)NC3CCCC3)cc3c(=O)n4cccc(C)c4nc32)cc1 returned TRPC6 activator inactive, TRPC4 inh inactive, TRPC4 agonist inactive, TRPC6 inh -5.26*, TRPC4 potent inactive, HEK293 MPD ctr -121.0%*, HEK293 MPD ctr 2 inactive, TRPC4 ctr mod -38.0%*, TRPC4 ctr inh 2 49.0%*, TRPC6 block conf 36.5%* and TRPC6 act conf inactive.
For CN1CCN(c2ncnc3sc(-c4ccccc4)cc23)CC1 the results were TRPC6 activator inactive, TRPC4 inh inactive, TRPC4 agonist inactive, TRPC6 inh -6.23*, TRPC4 potent inactive, HEK293 MPD ctr inactive, HEK293 MPD ctr 2 inactive, TRPC4 ctr mod inactive, TRPC4 ctr inh 2 38.5%*, TRPC6 block conf inactive and TRPC6 act conf inactive.
Screening Fc1ccc(NC(=S)NNc2ncc(C(F)(F)F)cc2Cl)c(F)c1 returned TRPC6 activator inactive, TRPC4 inh inactive, TRPC4 agonist inactive, TRPC6 inh -6.49*, TRPC4 potent inactive, HEK293 MPD ctr 120.5%*, HEK293 MPD ctr 2 inactive, TRPC4 ctr mod 20.5%*, TRPC4 ctr inh 2 inactive and TRPC6 block conf 50.5%*.
Screening COCc1ccc(CN2CCCC(CO)(Cc3ccccc3C)C2)o1 (stereo unspecified) returned TRPC6 activator inactive, TRPC4 inh inactive, TRPC4 agonist inactive, TRPC6 inh inactive and TRPC4 potent inactive.
For COc1ccc(-n2c(-c3ccccc3)c[n+]3c2CCC3)cc1 the results were TRPC6 activator inactive, TRPC4 inh inactive, TRPC4 agonist inactive, TRPC6 inh -5.42*, TRPC4 potent inactive, HEK293 MPD ctr -104.0%*, HEK293 MPD ctr 2 inactive, TRPC4 ctr mod -17.5%*, TRPC4 ctr inh 2 inactive, TRPC6 block conf 39.5%* and TRPC6 act conf inactive.
CCN(CC)CC(=O)Nc1c2c(nc3ccccc13)N(C)CC2 was read as TRPC6 activator inactive, TRPC4 inh inactive, TRPC4 agonist inactive, TRPC6 inh -7.49*, TRPC4 potent inactive, HEK293 MPD ctr -213.0%*, HEK293 MPD ctr 2 inactive, TRPC4 ctr mod -30.5%*, TRPC4 ctr inh 2 54.0%*, TRPC6 block conf 47.5%* and TRPC6 act conf inactive.
